Reference: ChEMBL document CHEMBL5724801, “EUbOPEN Chemogenomics Library - Multiplex” (2024)
Where “and” joins values, the source holds several entries; their conditions need not be identical. Identical values can stand only once.

System: U2OS
Test: Multiplex assay against U2OS
Type: toxicity, cell-based
Details: human
How it was run: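 With compound added, live cells were imaged on a CQ1 microscope at 37°C and 5% CO2; staining with Hoechst33342, BioTracker Green Microtubule Cytoskeleton Dye, MitoTracker Red and Annexin V Alexa Fluor 680 had been done at seeding. The CellPathfinder machine-learning gating scheme split cells into Hoechst high-intensity objects or normal cells, normal cells into healthy, pyknosed or fragmented nuclei, and pyknosed cells into mitotic or apoptotic. The tubulin, mitochondrial-mass and membrane-permeability phenotypes are per cents of healthy-nucleus cells.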

[1] = 12 h, 1 µM, compound concentration 1 uM
[2] = 12 h, 10 µM, compound concentration 10 uM
[3] = 24 h, 1 µM, compound concentration 1 uM
[4] = 24 h, 10 µM, compound concentration 10 uM
[5] = 48 h, 1 µM, compound concentration 1 uM
[6] = 48 h, 10 µM, compound concentration 10 uM

C[C@H](NC(=O)c1c(C(F)F)nn(C)c1Oc1cccc(C(F)(F)F)c1)c1ccc(C(=O)O)cc1 [PALUPIPRANT]
Population Apoptotic (%) [1]: 60% and 91%
Population Fragmented Nuclei (%) [1]: 27% and 12%
Population Healthy Nuclei (%) [1]: 63% and 78%
Population Hoechst High Intensity Objects (%) [1]: 3% and 0%
Population Membrane Permeable-Phenotype (%) [1]: 4%
Population Mitochondria Different-Phenotype (%) [1]: 1% and 0%
Population Normal (%) [1]: 96% and 99%
Population Pyknosed Nuclei (%) [1]: 8% and 9%
Population Tubulin-Different-Phenotype (%) [1]: 1% and 2%
Total Cell Count [1]: 266 and 132
Population Apoptotic (%) [2]: 83% and 100%
Population Fragmented Nuclei (%) [2]: 28% and 13%
Population Healthy Nuclei (%) [2]: 62% and 77%
Population Hoechst High Intensity Objects (%) [2]: 3%
Population Membrane Permeable-Phenotype (%) [2]: 7% and 5%
Population Mitochondria Different-Phenotype (%) [2]: 4% and 2%
Population Mitotic Cells (%) [2]: 16% and 0%
Population Normal (%) [2]: 96%
Population Pyknosed Nuclei (%) [2]: 8%
Population Tubulin-Different-Phenotype (%) [2]: 5% and 2%
Total Cell Count [2]: 293 and 117
Population Apoptotic (%) [3]: 87% and 94%
Population Fragmented Nuclei (%) [3]: 20% and 14%
Population Healthy Nuclei (%) [3]: 72% and 73%
Population Hoechst High Intensity Objects (%) [3]: 2% and 1%
Population Membrane Permeable-Phenotype (%) [3]: 4% and 5%
Population Mitochondria Different-Phenotype (%) [3]: 1% and 0%
Population Mitotic Cells (%) [3]: 12% and 5%
Population Normal (%) [3]: 97% and 98%
Population Pyknosed Nuclei (%) [3]: 7% and 11%
Population Tubulin-Different-Phenotype (%) [3]: 3% and 5%
Total Cell Count [3]: 316 and 147
Population Apoptotic (%) [4]: 91%
Population Fragmented Nuclei (%) [4]: 18% and 13%
Population Healthy Nuclei (%) [4]: 74% and 77%
Population Hoechst High Intensity Objects (%) [4]: 2%
Population Membrane Permeable-Phenotype (%) [4]: 5%
Population Mitochondria Different-Phenotype (%) [4]: 3% and 1%
Population Mitotic Cells (%) [4]: 8%
Population Normal (%) [4]: 97%
Population Pyknosed Nuclei (%) [4]: 7% and 8%
Population Tubulin-Different-Phenotype (%) [4]: 1% and 0%
Total Cell Count [4]: 339 and 139
Population Apoptotic (%) [5]: 82% and 92%
Population Fragmented Nuclei (%) [5]: 15%
Population Healthy Nuclei (%) [5]: 73% and 70%
Population Hoechst High Intensity Objects (%) [5]: 2% and 0%
Population Membrane Permeable-Phenotype (%) [5]: 3%
Population Mitochondria Different-Phenotype (%) [5]: 1% and 0%
Population Mitotic Cells (%) [5]: 17% and 7%
Population Normal (%) [5]: 97% and 99%
Population Pyknosed Nuclei (%) [5]: 11% and 13%
Population Tubulin-Different-Phenotype (%) [5]: 1% and 2%
Total Cell Count [5]: 426 and 207
Population Apoptotic (%) [6]: 91% and 85%
Population Fragmented Nuclei (%) [6]: 18% and 14%
Population Healthy Nuclei (%) [6]: 73% and 79%
Population Hoechst High Intensity Objects (%) [6]: 2% and 1%
Population Membrane Permeable-Phenotype (%) [6]: 5% and 1%
Population Mitochondria Different-Phenotype (%) [6]: 3% and 1%
Population Mitotic Cells (%) [6]: 8% and 14%
Population Normal (%) [6]: 97% and 98%
Population Pyknosed Nuclei (%) [6]: 7% and 6%
Population Tubulin-Different-Phenotype (%) [6]: 3% and 0%
Total Cell Count [6]: 463 and 223

O=C(NCC(=O)N1CC[C@H](N[C@H]2CC[C@@](O)(c3ccc(-c4ncccn4)cn3)CC2)C1)c1cccc(C(F)(F)F)c1 [PF-4136309]
Population Apoptotic (%) [1]: 79% and 93%
Population Fragmented Nuclei (%) [1]: 25% and 13%
Population Healthy Nuclei (%) [1]: 64% and 74%
Population Hoechst High Intensity Objects (%) [1]: 1% and 4%
Population Membrane Permeable-Phenotype (%) [1]: 6% and 11%
Population Mitochondria Different-Phenotype (%) [1]: 3% and 5%
Population Normal (%) [1]: 98% and 95%
Population Pyknosed Nuclei (%) [1]: 9% and 12%
Population Tubulin-Different-Phenotype (%) [1]: 4% and 8%
Total Cell Count [1]: 249 and 138
Population Apoptotic (%) [2]: 68% and 60%
Population Fragmented Nuclei (%) [2]: 25% and 22%
Population Healthy Nuclei (%) [2]: 62% and 66%
Population Hoechst High Intensity Objects (%) [2]: 4% and 1%
Population Membrane Permeable-Phenotype (%) [2]: 15% and 25%
Population Mitochondria Different-Phenotype (%) [2]: 4% and 10%
Population Mitotic Cells (%) [2]: 31% and 40%
Population Normal (%) [2]: 95% and 98%
Population Pyknosed Nuclei (%) [2]: 12% and 11%
Population Tubulin-Different-Phenotype (%) [2]: 9% and 11%
Total Cell Count [2]: 242 and 90
Population Apoptotic (%) [3]: 80% and 91%
Population Fragmented Nuclei (%) [3]: 22% and 16%
Population Healthy Nuclei (%) [3]: 69% and 76%
Population Hoechst High Intensity Objects (%) [3]: 1% and 3%
Population Membrane Permeable-Phenotype (%) [3]: 4% and 5%
Population Mitochondria Different-Phenotype (%) [3]: 2% and 4%
Population Mitotic Cells (%) [3]: 20% and 8%
Population Normal (%) [3]: 98% and 96%
Population Pyknosed Nuclei (%) [3]: 8% and 7%
Population Tubulin-Different-Phenotype (%) [3]: 2%
Total Cell Count [3]: 304 and 169
Population Apoptotic (%) [4]: 83% and 75%
Population Fragmented Nuclei (%) [4]: 23% and 21%
Population Healthy Nuclei (%) [4]: 62% and 70%
Population Hoechst High Intensity Objects (%) [4]: 3% and 0%
Population Membrane Permeable-Phenotype (%) [4]: 10% and 15%
Population Mitochondria Different-Phenotype (%) [4]: 3% and 11%
Population Mitotic Cells (%) [4]: 16% and 25%
Population Normal (%) [4]: 96% and 99%
Population Pyknosed Nuclei (%) [4]: 13% and 7%
Population Tubulin-Different-Phenotype (%) [4]: 3% and 7%
Total Cell Count [4]: 271 and 102
Population Apoptotic (%) [5]: 87% and 96%
Population Fragmented Nuclei (%) [5]: 14% and 12%
Population Healthy Nuclei (%) [5]: 74% and 75%
Population Hoechst High Intensity Objects (%) [5]: 2% and 3%
Population Membrane Permeable-Phenotype (%) [5]: 4% and 6%
Population Mitochondria Different-Phenotype (%) [5]: 3%
Population Mitotic Cells (%) [5]: 12% and 4%
Population Normal (%) [5]: 97% and 96%
Population Pyknosed Nuclei (%) [5]: 11%
Population Tubulin-Different-Phenotype (%) [5]: 3% and 4%
Total Cell Count [5]: 443 and 224
Population Apoptotic (%) [6]: 69% and 92%
Population Fragmented Nuclei (%) [6]: 22% and 20%
Population Healthy Nuclei (%) [6]: 61% and 60%
Population Hoechst High Intensity Objects (%) [6]: 4% and 0%
Population Membrane Permeable-Phenotype (%) [6]: 9% and 15%
Population Mitochondria Different-Phenotype (%) [6]: 5% and 8%
Population Normal (%) [6]: 95% and 100%
Population Pyknosed Nuclei (%) [6]: 15% and 18%
Population Tubulin-Different-Phenotype (%) [6]: 4%
Total Cell Count [6]: 360 and 138

CC(C)(C)c1cc(NC(=O)Nc2ccc(-c3cn4c(n3)sc3cc(OCCN5CCOCC5)ccc34)cc2)no1 [QUIZARTINIB]
Population Apoptotic (%) [1]: 48% and 78%
Population Fragmented Nuclei (%) [1]: 24% and 17%
Population Healthy Nuclei (%) [1]: 61% and 70%
Population Hoechst High Intensity Objects (%) [1]: 6% and 1%
Population Membrane Permeable-Phenotype (%) [1]: 13% and 6%
Population Mitochondria Different-Phenotype (%) [1]: 4% and 6%
Population Mitotic Cells (%) [1]: 51% and 21%
Population Normal (%) [1]: 93% and 98%
Population Pyknosed Nuclei (%) [1]: 14% and 11%
Population Tubulin-Different-Phenotype (%) [1]: 8% and 4%
Total Cell Count [1]: 213 and 119
Population Apoptotic (%) [2]: 58% and 23%
Population Fragmented Nuclei (%) [2]: 30% and 11%
Population Healthy Nuclei (%) [2]: 47% and 65%
Population Hoechst High Intensity Objects (%) [2]: 13% and 6%
Population Membrane Permeable-Phenotype (%) [2]: 85% and 62%
Population Mitochondria Different-Phenotype (%) [2]: 26% and 33%
Population Mitotic Cells (%) [2]: 41% and 76%
Population Normal (%) [2]: 86% and 94%
Population Pyknosed Nuclei (%) [2]: 21% and 22%
Population Tubulin-Different-Phenotype (%) [2]: 76% and 54%
Total Cell Count [2]: 197 and 100
Population Apoptotic (%) [3]: 57% and 62%
Population Fragmented Nuclei (%) [3]: 25% and 15%
Population Healthy Nuclei (%) [3]: 56% and 72%
Population Hoechst High Intensity Objects (%) [3]: 2% and 0%
Population Membrane Permeable-Phenotype (%) [3]: 15% and 9%
Population Mitochondria Different-Phenotype (%) [3]: 8% and 4%
Population Mitotic Cells (%) [3]: 42% and 37%
Population Normal (%) [3]: 97% and 99%
Population Pyknosed Nuclei (%) [3]: 17% and 12%
Population Tubulin-Different-Phenotype (%) [3]: 7% and 5%
Total Cell Count [3]: 234 and 134
Population Apoptotic (%) [4]: 63% and 51%
Population Healthy Nuclei (%) [4]: 34% and 58%
Population Hoechst High Intensity Objects (%) [4]: 11% and 2%
Population Membrane Permeable-Phenotype (%) [4]: 55% and 40%
Population Mitochondria Different-Phenotype (%) [4]: 38% and 32%
Population Mitotic Cells (%) [4]: 36% and 48%
Population Normal (%) [4]: 88% and 97%
Population Pyknosed Nuclei (%) [4]: 30%
Population Tubulin-Different-Phenotype (%) [4]: 45% and 30%
Total Cell Count [4]: 195 and 96
Population Apoptotic (%) [5]: 60% and 73%
Population Fragmented Nuclei (%) [5]: 21% and 16%
Population Healthy Nuclei (%) [5]: 61% and 72%
Population Hoechst High Intensity Objects (%) [5]: 3% and 2%
Population Membrane Permeable-Phenotype (%) [5]: 7% and 9%
Population Mitochondria Different-Phenotype (%) [5]: 2% and 7%
Population Mitotic Cells (%) [5]: 39% and 26%
Population Normal (%) [5]: 96% and 97%
Population Pyknosed Nuclei (%) [5]: 16% and 10%
Population Tubulin-Different-Phenotype (%) [5]: 3% and 6%
Total Cell Count [5]: 297 and 180
Population Apoptotic (%) [6]: 72% and 56%
Population Fragmented Nuclei (%) [6]: 33% and 19%
Population Healthy Nuclei (%) [6]: 25% and 48%
Population Hoechst High Intensity Objects (%) [6]: 9% and 5%
Population Membrane Permeable-Phenotype (%) [6]: 41% and 35%
Population Mitochondria Different-Phenotype (%) [6]: 33%
Population Mitotic Cells (%) [6]: 27% and 43%
Population Normal (%) [6]: 90% and 94%
Population Pyknosed Nuclei (%) [6]: 40% and 32%
Population Tubulin-Different-Phenotype (%) [6]: 33% and 28%
Total Cell Count [6]: 219 and 98
